Active and inactive are the calls of the source. The calls are words filed in the database; no cut-off is given here.
What follows are molecules tested against T1, Transcriptional activator protein LuxR (Aliivibrio fischeri, UniProt P12746) (assay: Agonist activity at Vibrio fischeri LuxR expressed in Escherichia coli NM522 coexpressing LuxCDABE assessed as activation of 3-oxoC6-HSL-induced quorum sensing activation measured after 4 to 5 hrs by reporter gene assay). Conditions: not given.
T1 sequence (P12746 whole entry): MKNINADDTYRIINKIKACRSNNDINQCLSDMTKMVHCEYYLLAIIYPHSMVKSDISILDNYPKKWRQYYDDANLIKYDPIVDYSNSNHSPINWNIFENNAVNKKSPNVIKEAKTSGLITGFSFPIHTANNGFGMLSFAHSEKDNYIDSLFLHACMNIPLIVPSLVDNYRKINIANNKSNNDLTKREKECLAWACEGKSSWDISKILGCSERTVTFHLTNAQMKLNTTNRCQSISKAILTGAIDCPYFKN
Format: functional
Summary of the method: (§1)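 E. coli biosensor carrying pSB401, in which V. fischeri luxR and the luxI promoter drive P. luminescens luxCDABE. Cultures were grown to exponential phase in Luria broth with tetracycline (20) at 30 °C. Analogues were added alone at up to 200 in microtitre plates. Luminescence was read after 4–5 h, at the maximal ratio of induced to background light. EC50 is the concentration giving 50% bioluminescence intensity.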

Question: For `CCCCCCc1nnnn1C1CCOC1=O` (racemic), which EC50 is on record?
Answer: Its EC50 is 35 µM.

Question: With `CCCCCc1nnnn1C1CCOC1=O` (racemic) as the molecule, how does the EC50 read?
Answer: Its EC50 is 10 µM.

Each molecule was assayed against T2, Transcriptional activator protein LuxR (Aliivibrio fischeri) (UniProt P12746) (assay: Agonist activity at Vibrio fischeri LuxR expressed in Escherichia coli NM522 coexpressing LuxCDABE assessed as activation of 3-oxoC6-HSL-induced quorum sensing activation at 200 uM measured after 4 to 5 hrs by reporter gene assay). Conditions: not given.
T2 sequence (whole entry): T1 sequence (P12746 whole entry)
Format: functional
Summary of the method: as §1

Question: `CCCCCCCCCCCCn1cc(CC(=O)O)nn1` was tested. Which Activity did it give?
Answer: Its Activity is “inactive”.

Question: Which Activity does the source give for `CCCCCCCCCCCCc1cn(CC(=O)O)nn1` here?
Answer: The Activity was “inactive”.

Question: How did the Activity turn out when `CCCCCn1cc(CC(=O)O)nn1` was run?
Answer: Its Activity is “inactive”.

Question: How did the Activity turn out when `CCCCCc1cn(CC(=O)OCC)nn1` was run?
Answer: Its Activity is “inactive”.

Question: With `CCCCCn1cc(CC(=O)OCC)nn1` as the molecule, how does the Activity read?
Answer: The Activity was “inactive”.

Question: Which Activity does the source give for `CCCCCc1cn(CC(N)=O)nn1` here?
Answer: Its Activity is “inactive”.

Question: For `CCCCCc1cn(CC(=O)NO)nn1`, which Activity is on record?
Answer: The Activity was “inactive”.

Question: `CCCCCc1cn(CC(=O)O)nn1` was tested. Which Activity did it give?
Answer: Its Activity is “inactive”.

Question: `CCCCCc1cn(C2CCOC2=O)nn1` (racemic) was tested. Which Activity did it give?
Answer: Its Activity is “inactive”.

Question: How did the Activity turn out when `CCCCCCCCCCCCc1cn(CC(=O)OCC)nn1` was run?
Answer: The Activity was “inactive”.

Question: For `CCCCCCCCCCCCn1cc(CC(=O)OCC)nn1`, which Activity is on record?
Answer: The Activity was “inactive”.

These molecules were tested against T1, Transcriptional activator protein LuxR (assay: Antagonist activity at Vibrio fischeri LuxR expressed in Escherichia coli NM522 coexpressing LuxCDABE assessed as inhibition of 3-oxoC6-HSL-induced quorum sensing activation measured after 4 to 5 hrs by reporter gene assay). Conditions: not given.
Format: functional
Summary of the method: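 The inhibition read-out is the decrease in bioluminescence induced by 200 nM 3-oxo-C6-HSL in E. coli carrying pSB401 (V. fischeri luxR/luxI promoter fused to P. luminescens luxCDABE). Cells were grown to exponential phase in Luria broth with tetracycline at 30 °C. Light was quantified by luminometer in microtitre plates after 4–5 h, when the ratio of induced to background light peaked.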

Question: For `CCCCCc1cn(CC(N)=O)nn1`, which IC50 is on record?
Answer: Its IC50 is “Not Active”.

Question: For `CCCCCc1cn(CC(=O)NO)nn1`, which IC50 is on record?
Answer: Its IC50 is “Not Active”.

Question: `CCCCCc1cn(CC(=O)O)nn1` was tested. Which IC50 did it give?
Answer: Its IC50 is “Not Active”.

Same assay, conditions: read-out: IC50

Question: Which IC50 does the source give for `CCCCCCn1nnnc1C1CCOC1=O` (racemic) here?
Answer: Its IC50 is 74 µM.

Question: With `CCCCn1nnnc1C1CCOC1=O` (racemic) as the molecule, how does the IC50 read?
Answer: Its IC50 is over 200 µM.

Question: For `CCCCCCn1nnnc1CC(=O)OCC`, which IC50 is on record?
Answer: Its IC50 is over 200 µM.

Question: With `CCCCCn1nnnc1C1CCOC1=O` (racemic) as the molecule, how does the IC50 read?
Answer: Its IC50 is 80 µM.

Question: For `CCCCCc1cn(CC(=O)OCC)nn1`, which IC50 is on record?
Answer: The IC50 was 94 µM.

Question: How did the IC50 turn out when `CCCCCc1cn(C2CCOC2=O)nn1` (racemic) was run?
Answer: Its IC50 is 51 µM.

What follows are molecules tested against T2, Transcriptional activator protein LuxR (Aliivibrio fischeri) (assay: Agonist activity at Vibrio fischeri LuxR expressed in Escherichia coli NM522 coexpressing LuxCDABE assessed as activation of 3-oxoC6-HSL-induced quorum sensing activation measured after 4 to 5 hrs by reporter gene assay relative to control). Conditions: not given.
Format: functional
Summary of the method: as §1

Question: Which Activity does the source give for `CCCCCCc1nnnn1C1CCOC1=O` (racemic) here?
Answer: The Activity was 102 RLU.

Question: `CCCCCc1nnnn1C1CCOC1=O` (racemic) was tested. Which Activity did it give?
Answer: Its Activity is 59 RLU.

Source: ChEMBL document CHEMBL2062442, “Synthesis and biological evaluation of new N-acyl-homoserine-lactone analogues, based on triazole and tetrazole scaffolds, acting as LuxR-dependent quorum sensing modulators” (Bioorg Med Chem, 2012)
